# High-throughput results: PubChem, Johns Hopkins Ion Channel Center
# Hits are enriched below; roughly 2.3% of the tested compounds scored in any of these assays.
# TRPC4 agonist = activators of mouse TRPC4 channel; HEK293 TRPC4beta/mu-opioid, Fluo4 calcium fluorescence; stronger effect = higher value; B-score at 10 µM; Q9QUQ5; 310,000 compounds, 0.49% hits;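 active = B-score above 5 SD of library B-scores, and initial fluorescence ratio not above library mean plus 5 SD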;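 note: positive B-score marks a calcium rise read as TRPC4 activation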
#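 System – HEK293 cells stably co-expressing mouse TRPC4beta and mu-opioid receptor · Signal – Fluo4 calcium-sensitive dye fluorescence, kinetic, 1 Hz baseline · Benchmarks – buffer (low) and maximal DAMGO (high) · Read-out – B score of integrated fluorescence ratio per well · Incubation – dye loading 45 min room temperature, 110 s kinetic read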
# TRPC6 inh = mouse TRPC6 channel inhibition. Q61143. HEK293-TRPC6, membrane potential dye, ACh-evoked depolarization; stronger effect = lower value. B-score at 10 µM. 310,000 compounds, 1.1% hits;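 active = B-score under library mean minus 3 SD, initial fluorescence not abnormally high, positive integrated signal ratio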;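 note: B-score derived from integrated fluorescence ratio over the kinetic read; more negative B-score means stronger inhibition of depolarization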
# TRPC4 block = blocks the mouse TRPC4 cation channel. 300,000 compounds, 0.39% hits. HEK293 TRPC4beta/mu-opioid, DAMGO-evoked Fluo4 calcium flux; stronger effect = lower value. B-score at 10 µM;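 active = B-score over 3 SD under the library average, no early fluorescence shift, positive overall ratio signal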
#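 Assay system: HEK293 cells with stable TRPC4beta plus mu-opioid receptor expression. Dosing: single dose. Measured by: Fluo4 Ca2+ flux fluorescence. Also added: DAMGO in two steps, submaximal then maximal. Read-out: B score from integrated Fluo4 fluorescence ratio.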
# TRPC6 act = activates the mouse TRPC6 cation channel | Q61143 | HEK293-TRPC6 membrane potential dye fluorescence; stronger effect = higher value | B-score at 10 µM | 310,000 compounds, 0.13% hits;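 active = B-score of the integrated fluorescence ratio above library mean plus 3 SD, and starting fluorescence ratio within library mean plus 5 SD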;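 note: higher score means more depolarization so channel activation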
# TRPC4 potent = allosteric potentiators of mouse TRPC4 channel. Q9QUQ5. HEK293 TRPC4beta/mu-opioid, DAMGO EC20, Fluo-4 Ca2+ flux; stronger effect = higher value. B-score at 10 µM. 310,000 compounds, 0.42% hits. AID 2227;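 active = B-score of calcium response area above 5 SD of library B-scores, with initial fluorescence ratio within 5 SD of library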;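 note: B-score of integrated fluorescence ratio over time as area under calcium response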
# * = called active by the depositor; i = inactive.
SMILES,TRPC4 agonist,TRPC6 inh,TRPC4 block,TRPC6 act,TRPC4 potent
COc1ccc(C)cc1S(=O)(=O)Nc1ccc(F)c(Cl)c1,i,i,i,i,10*
NCCCn1c(C(=O)c2cc(Cl)c(N)c(Cl)c2)c2ccccc2[n+]1[O-],178*,i,i,i,i
N=c1c2c(ncn1Cc1ccco1)Oc1c(ccc3ccccc13)C2c1ccccc1 (stereo not given),i,i,i,i,i
CC(C)(C)c1csc(NC(=O)c2ccc(Br)o2)n1,i,i,i,i,i
COC(=O)C1=C(C)N(Cc2ccccc2)C(=NCCc2ccccn2)N[C@H]1c1cccc(F)c1,88*,i,i,i,i
Cc1ccc(C(=O)N/C(=C/c2ccco2)C(=O)OCN2C(=O)c3ccccc3C2=O)cc1,i,i,i,i,i
COc1ccc(CN2CCN(c3nc4ccccc4s3)CC2)cc1,i,i,i,i,23*
O=C(c1ccc(S(=O)(=O)N2CCCCC2)cc1)N(c1ccccn1)C1CCCCC1,i,i,i,i,i
Cc1onc(-c2ccccc2)c1NC(=O)N(CCC(=O)O)Cc1ccccc1,i,i,i,i,i
COC(=O)c1cccc2c1-c1ccccc1/C2=N\NC(N)=O,i,i,i,i,i
CN(Cc1cccs1)C(=O)CNC(=O)c1ccco1,i,i,i,i,i
CC(=O)Nc1ccc(S(=O)(=O)Nc2nc3ccccc3nc2N2CCCCCC2)cc1,i,i,i,i,12*
CCCCCCCNC(=O)COc1ccc2c(c1)C(=O)CC(C)(C)O2,i,i,-5*,i,i
Cc1nn(-c2nnc(NCc3ccccc3)nn2)c(C)c1Br,i,i,i,i,17*
CCOC(=O)c1c(NC(=O)c2ccc(Cl)cc2)csc1C,i,i,i,i,i
Cc1ccc(-n2c(C)cc(C)c(C#N)c2=O)cc1Cl,45*,i,-6*,i,i
CC1CCCC(NC(=O)COC(=O)c2sc3ccccc3c2Cl)C1C (stereo not given),i,i,i,i,i
C=CCNc1nc(Cl)nc(NC2CCCCC2)n1,i,i,i,i,i
CCOC(=O)C1(Cc2ccccc2C)CCCN(Cc2ccc(NC(C)=O)cc2)C1 (stereo not given),i,i,-9*,i,i
CCn1cc(CN2CCCC(C(=O)Nc3cccc(-c4cc5ccccc5[nH]4)c3)C2)c(C)n1 (stereo not given),i,i,i,i,i
c1ccc(Cn2c(NCc3ccco3)nc3ccccc32)cc1,i,i,-6*,i,i
O=C(N/N=C/c1ccccn1)c1[nH]c2ccc([N+](=O)[O-])cc2c1-c1ccccc1,i,i,-6*,i,i
COc1ccc(N/C(C)=C2/C(=O)C(=O)N(CCO)C2c2ccc([N+](=O)[O-])cc2)cc1 (stereo not given),i,i,i,i,137*
CC(NC(=O)CCNC(=O)N1CCn2c1nc1ccccc12)c1ccccc1 (stereo not given),i,i,i,i,i
CCOC(=O)C1(CCOc2ccccc2)CCN(Cc2ccc(OC)c(O)c2)CC1,84*,i,i,i,i
SMILES,TRPC4 agonist,TRPC6 inh,TRPC4 block,TRPC6 act,TRPC4 potent
CC(=O)c1cccc(Nc2c3c(nc4ccccc24)CCC3)c1,i,i,i,i,i
Cc1ccc(NC(=O)CCS(=O)(=O)c2ccc3c(c2)NC(=O)C(C)S3)nc1 (stereo not given),i,i,i,i,i
CC(C)(C)C(=O)NC(=S)NNC(=O)c1ccc(-c2ccccc2)cc1,277*,i,i,i,i
C=CCN(c1ccccc1Cl)S(=O)(=O)c1cccc(C(=O)NCCc2ccc(OC)cc2)c1,i,i,i,i,i
COc1ccc(NC(=O)CCN2CCN(c3ccccc3F)CC2)c(OC)c1,i,i,i,i,i
O=C(NCC1CCCO1)c1c(O)c2ccccc2[nH]c1=O (stereo not given),i,i,i,i,i
O=C(CCCl)Nc1cc(SCCO)cc([N+](=O)[O-])c1,i,i,i,i,i
c1ccc(-c2ccccc2OCCOCCN2CCCCC2)cc1,i,i,-5*,i,i
Clc1ccc(C[n+]2cc(-c3ccccc3)n3c2CCC3)cc1Cl,i,i,-6*,i,i
O=C(C1CCN(S(=O)(=O)c2cccnc2)CC1)N1CCN(c2ccc(Cl)cc2)CC1,63*,i,-6*,i,i
COc1ccc(C(CNc2ncnc3sc(C)c(C)c23)N(C)C)cc1 (stereo not given),236*,i,i,i,i
CCn1c(=O)c2cc(C(=O)N(C)c3cc(C)ccc3OC)sc2c2ccccc21,i,i,-6*,i,i
COCCN(C(=O)CSc1nc2ccc(Cl)cc2[nH]1)c1c(N)n(Cc2ccccc2)c(=O)[nH]c1=O,i,i,-5*,i,i
COc1ccc(Oc2nc(-c3ccccn3)ncc2OC)cc1,i,i,i,i,i
O=S(=O)(c1ccccc1)c1nc(-c2cccc(Cl)c2)oc1N1CCOCC1,i,i,i,i,10*
O=C(OCCN1CCN(c2ncc(C(F)(F)F)cc2Cl)CC1)c1ccc(F)cc1,i,i,i,i,10*
CCOc1ccccc1NC(=O)NNS(=O)(=O)c1cc(OC)ccc1OC,i,i,i,i,i
Cc1nc(Nc2ccccc2)sc1C(=O)Nc1ccccc1,i,i,i,i,i
CCOC(=O)c1ccc(NC(=S)N2CCCC(C(=O)N3CCCC3)C2)cc1 (stereo not given),i,i,i,i,i
CC1(C(=O)NC(=S)NNC(=O)c2ccncc2)CCCCC1,97*,i,i,i,i
Cc1ccc(NS(=O)(=O)c2ccc(C(=O)NNC(=O)c3ccccc3O)cc2)cc1,i,i,i,i,i
COc1ccc(C(=O)OCC(=O)Nc2sccc2C(N)=O)cc1OC,i,i,i,i,i
C/C(CCc1oc2ccc(Cl)cc2c1-c1ccc(C)o1)=N\O,i,i,i,i,i
